# Only some compounds are listed: those with a hit (about 4.9% of all), similar ones and a draw of the others.
# STAT1 inh-1: reduces IFN-gamma driven STAT1 reporter signal; inhibition, % at 5.5 µM; AID 920; NIH 3T3 STAT1-luciferase reporter, luminescence; hit rate 0.35% among 200,000;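 active means inhibition above a set limit, the mean inhibition across all tested compounds plus 3 SD, cut at about 34% in these data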;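 further: 0% = IFN-gamma with DMSO and 100% = IFN-gamma with 300 µM nifuroxazide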
# NF-kB expr up: raises NF-kB expression in human neuronal cells. AID 1239. hit rate 1.6% among 190,000. NF-kB reporter expression; stronger effect = higher value. fold change at 12.5 µM; in the data active means fold change above about 3.3
# STAT3 act: STAT3 signaling activation | U3A cells, IL-6 STAT3-luciferase reporter, luminescence; 100% = signal with IL-6 EC80 alone | activation (% of control), % at 5.6 µM | hit rate 0.91% among 190,000;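 active means activation above the screen-wide mean of compound activation plus 3 SD, cut at about 130% in these data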;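 further: 0% = background luminescence of wells with medium and substrate only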
#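 Material: human U3A cells carrying STAT3-luciferase construct. Measured by: reporter luminescence signal. Timing: compound 1 h, then IL-6 6 h at 37 °C.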
# STAT3 blocker: inhibitors of IL-6 induced STAT3 signaling; hit rate 0.89% among 190,000; U3A cells, IL-6 STAT3-luciferase reporter, luminescence; host cell line lacks STAT1; AID 862; inhibition, % at 5.5 µM;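 active means inhibition above the mean inhibition across all screened compounds plus 3 SD, cut at about 44% in these data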;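 further: 0% = DMSO only wells and 100% = 100 µM nifuroxazide control wells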
# APP 5'UTR act: APP 5'UTR luciferase reporter activation; SH-SY5Y APP 5'UTR luciferase reporter, luminescence; zero percent = DMSO vehicle wells; activation, % at 2 µM; hit rate 1% among 190,000; AID 1276;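 active means activation above a set limit, based on mean plus 3 SD of controls, cut at about 140% in these data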
# STAT1 act: increases IFN-gamma driven STAT1 reporter signal | NIH 3T3 STAT1-luciferase reporter, luminescence; 100% = IFN-gamma alone, no compound | activation (% of control), % at 5.5 µM | hit rate 2.6% among 200,000;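 active means activation above the screen-wide mean activation plus 3 SD, cut at about 130% in these data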;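 further: raw ratio to IFN-gamma control signal so 100% means no change and 0% no light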
# STAT1 inh-2: STAT1 inhibition, confirmation assay; shares compounds with STAT1 inh-1; NIH 3T3 STAT1-luciferase reporter, IFN-gamma, luminescence; inhibition, % at 5.5 µM; hit rate 55% among 200;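 active means triplicate mean inhibition exceeding the hit cutoff computed for the primary STAT1 screen, cut at about 35% in these data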;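 further: 0% = DMSO with IFN-gamma and 100% = 300 µM nifuroxazide with IFN-gamma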
# NFkB inh: NF-kappaB inhibition in STAT1 inhibitor counter-screen | shares compounds with STAT1 inh-1 | HEK293T NF-kB luciferase reporter, TNF-alpha induced, luminescence | hit rate 30% among 200 | inhibition, % at 5.7 µM | AID 1303;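 active means inhibition above the mean of solvent-only control wells plus 3 SD of those wells, cut at about 15% in these data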;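 further: 0% = DMSO with TNF-alpha and 100% = MG-132 control with TNF-alpha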
# STAT3 inh 2: inhibits STAT3, counter-screen to STAT1 inhibitors | shares compounds with STAT1 inh-1 | U3A cells, IL-6 STAT3 luciferase reporter, luminescence; cells lacking STAT1 | inhibition, % at 5.7 µM | hit rate 20% among 200;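 active means inhibition above the mean of solvent-only control wells plus 3 SD, set per campaign, cut at about 25% in these data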;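 further: 0% = IL-6 plus DMSO and 100% = IL-6 plus nifuroxazide control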
# STAT1 activ conf: STAT1 activation, confirmation assay. shares compounds with STAT1 act. NIH 3T3 STAT1-luciferase reporter, IFN-gamma potentiation, luminescence; 100% = IFN-gamma EC80 alone, no compound. activation (% of control), % at 5.7 µM. hit rate 97% among 1,200;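 active means activation above a set limit carried over from the earlier primary STAT1 screen, cut at about 140% in these data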;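 further: simple ratio to median IFN-gamma plus DMSO wells so 0% means no light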
# NFkB act STAT1ct: activates NF-kappaB, counter-screen to STAT1 activators; shares compounds with STAT1 act; HEK293T NF-kB luciferase reporter, TNF-alpha stimulated, luminescence; 100% = TNF-alpha with vehicle only; activation (% of control), % at 5.7 µM; hit rate 43% among 1,200; AID 1306;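 active means activation above the mean of solvent-only control wells plus 3 SD, set per campaign, cut at about 130% in these data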;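 further: TNF-alpha given at a submaximal dose yielding about 80% of full reporter signal; values are well signal over median control so 100% means no change and 0% no light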
# STAT3 act STAT1c: activates human STAT3, counter-screen to STAT1 activators. shares compounds with STAT1 act. U3A cells STAT3-luciferase reporter, IL-6, luminescence; cells lack STAT1; 100 = IL-6 alone, no compound effect. activation (% of control), % at 5.7 µM. hit rate 46% among 1,200. AID 1316;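 active means activation above the solvent-only control well mean plus 3 SD, set per plate batch, cut at about 110% in these data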;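 further: 0% = no luminescence and 100% = median IL-6 plus DMSO wells; higher means more STAT3 reporter activation so hits are non-selective activators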
# The depositor's hits bear a star; · = no result shown.
SMILES,STAT1 inh-1,NF-kB expr up,STAT3 act,STAT3 blocker,APP 5'UTR act,STAT1 act,STAT1 activ conf,NFkB act STAT1ct,STAT3 act STAT1c,others
Cc1c(C(=O)Nc2cccc([N+](=O)[O-])c2)csc1-c1ccccc1,-72,3.8*,116,-8,194*,165*,238*,128,139*,
c1ccc(SCc2cc(-c3ccccc3)no2)cc1,-70,2.1,97,14,116,162*,175*,127,102,
COc1ccc(Nc2nccc3c2nnn3C)cc1,-59,2.6,80,25,137*,154*,167*,124,97,
CCCCS/C(N)=N/N=C/c1ccccc1O,-13,2.8,112,-14,·,109,·,·,·,
Cc1ccc(Nc2nc3ccccc3s2)c(C)c1,-93,6.4*,78,26,168*,182*,220*,109,98,
O=C(CN1CCCC1)Nc1ccc(Oc2ccc(NC(=O)CN3CCCC3)cc2)cc1,8,0.95,99,6,2,93,·,·,·,
CCCn1nnc(NC(=O)c2cc3ccccc3o2)n1,-27,2.8,100,5,98,125,·,·,·,
O=C(NC1=NCCS1)c1csc2ccccc12,-55,6.8*,103,3,105,152*,199*,126,118*,
Cc1nc(SCC(=O)NCc2ccco2)c2c(=O)n(C)c(=O)n(CC(C)C)c2n1,-1,1.1,92,14,6,97,·,·,·,
C=CCNc1oc(/C=C/c2ccccc2)nc1C#N,-61,7.2*,111,-1,174*,155*,197*,144*,114*,
CC1=NN(c2nc3ccccc3[nH]2)C(=O)/C1=C/N(C)C,41*,0.85,78,29,28,61,·,·,·,STAT1 inh-2=-92;NFkB inh=-3;STAT3 inh 2=-15
Cc1nn(-c2ccccc2)c(Cl)c1/C=N/Nc1nc2ccccc2[nH]1,-130,2.2,83,22,126,216*,291*,130,104,
O=[N+]([O-])c1ccccc1Sc1nccn1Cc1ccccc1,11,1.3,102,4,-2,90,·,·,·,
O=C(CSc1ccc(-c2ccccn2)nn1)c1ccccc1,-27,1.6,102,3,39,123,·,·,·,
Cc1ccc2nc(-c3ccc(NC(=O)CSc4ccccc4)cc3)[nH]c2c1,-70,3.5*,99,10,88,163*,198*,108,107,
Cc1ccc(-c2cnc(-c3ccncc3)o2)cc1,-58,2.4,85,20,67,153*,154*,120,94,
O=c1c2c(nc3cc(-c4ccc(Br)cc4)[nH]n13)CCCC2,-112,3.3,94,12,174*,205*,281*,151*,106,
O=C(CSC1=NCCN1)Nc1ccccc1[N+](=O)[O-],-22,1.1,112,-10,-19,118,·,·,·,
CCOC(=O)C1(CCOC)CCN(C(C)CCc2ccc(OC)cc2)CC1 (stereo not drawn),-6,1.2,112,-9,7,104,·,·,·,
CCCCn1c(SCc2nc(N)nc(N3CCCCC3)n2)nc2c1c(=O)n(C)c(=O)n2C,8,1.1,102,-5,-12,94,·,·,·,
COc1ccc(Cc2nnc(-c3ccccc3)o2)cc1,-24,1.5,102,10,14,121,·,·,·,
CC(/C=N/Nc1nc2ccccc2[nH]1)=C\c1ccccc1,-101,8.6*,84,14,172*,192*,246*,139*,114*,
O=c1[nH]c(SCc2ccccc2)nc2[nH]ncc12,-7,1.3,104,1,-3,104,·,·,·,
O=C(c1ccccc1)c1ccc(N2CCCC2)cc1,-56,1.9,106,0,46,151*,143*,116,101,
Nc1ccccc1Nc1cc(-c2ccccc2)[nH]n1,-134,4.7*,75,31,18,225*,179*,83,92,
SMILES,STAT1 inh-1,NF-kB expr up,STAT3 act,STAT3 blocker,APP 5'UTR act,STAT1 act,STAT1 activ conf,NFkB act STAT1ct,STAT3 act STAT1c,others
Cc1ccccc1-c1nn(-c2ccc(F)cc2F)cc1CNC1CC1,5,·,94,12,11,94,·,·,·,
Cc1ccc(NC(=O)COc2ccccc2C=O)cc1Cl,-113,6.8*,107,-4,154*,200*,209*,137*,109,
COc1ccc(NC(=O)Cc2ccc(Cl)c(Cl)c2)cn1,-8,1.1,100,8,9,106,·,·,·,
COc1ccc(CC(=O)Nc2ccc3c(c2)CCC3)cc1,-2,1.5,98,1,27,102,·,·,·,
CC(C)n1cc(CN2CCCC(CO)(Cc3cccc(Cl)c3)C2)cn1 (stereo not drawn),11,1,104,0,-5,89,·,·,·,
Brc1ccc(NC2=Nc3ccccc3CC2)cc1,-63,4.7*,79,28,99,158*,187*,141*,101,
O=C(CCc1ccccc1)Nc1cccc(NC(=O)CCc2ccccc2)c1,4,0.82,101,5,-12,96,·,·,·,
Cc1cc(/C=C(\C#N)C(=O)Nc2ccccc2F)c(C)[nH]1,-79,5.5*,98,7,147*,172*,235*,141*,116*,
CCn1c(C)nc2cc(C(=O)NNC(=S)Nc3ccccc3)ccc21,-67,1.9,97,10,185*,160*,228*,141*,118*,
S=c1[nH]c(-c2ccccc2)cn1/N=C/c1ccccc1Br,-23,0.92,99,9,20,120,·,·,·,
O=c1[nH]c(-c2ccccc2Cl)nc2c1sc(=S)n2-c1ccccc1,-1,1.1,108,-2,15,99,·,·,·,

# Assay outcomes from PubChem BioAssay.
